From ChEMBL document CHEMBL1165987, “Cyclic tripeptides from the halotolerant fungus Aspergillus sclerotiorum PT06-1” (2010)
Converted amounts (≈) assume the structure as drawn. Each block holds one molecule with its values, some of them ahead of it. The source made the active and inactive calls. No cut-off for these calls is given here.

Columns and labels:
HL-60 = experiment: Cytotoxicity against human HL60 cells after 72 hrs by MTT assay; type: functional, cell-based
A549 = experiment: Cytotoxicity against human A549 cells after 24 hrs by SRB method; type: functional, cell-based
Escherichia coli = experiment: Antimicrobial activity against Escherichia coli after 24 hrs by agar dilution method; type: functional, organism-based
Procedure, shortened: (§1)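 Each organism was tested separately by agar dilution. The MIC was recorded as the read-out and given in µM.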

Staphylococcus aureus = experiment: Antimicrobial activity against Staphylococcus aureus after 24 hrs by agar dilution method; type: functional, organism-based; procedure, shortened: as §1
Candida albicans = experiment: Antimicrobial activity against Candida albicans after 24 hrs by agar dilution method; type: functional; procedure, shortened: as §1

SMILES: C/C=C/C=C/C=C/C(=O)N[C@H]1CCCNC(=O)[C@H](C)NC(=O)[C@H](C(C)C)N(C)C1=O
- inhibition (HL-60): inactive
- inhibition (A549): inactive
- MIC (Escherichia coli): inactive
- MIC (Staphylococcus aureus): inactive
- MIC (Candida albicans): 30 µM (≈ 12.6 µg/mL)

SMILES: C/C=C/C=C/C=C/C(=O)N[C@H]1CCCNC(=O)[C@H](C)N(C)C(=O)[C@H](C(C)C)NC1=O [SCLEROTIOTIDE A]
- inhibition (HL-60): inactive
- inhibition (A549): inactive
- MIC (Escherichia coli): inactive
- MIC (Staphylococcus aureus): inactive
- MIC (Candida albicans): 7.5 µM (≈ 3.14 µg/mL)

SMILES: C/C=C/C=C/C(=O)N[C@H]1CCCNC(=O)[C@H](C)N(C)C(=O)[C@H](C(C)C)N(C)C1=O [SCLEROTIOTIDE B]
- inhibition (HL-60): inactive
- inhibition (A549): inactive
- MIC (Escherichia coli): inactive
- MIC (Staphylococcus aureus): inactive
- MIC (Candida albicans): 3.8 µM (≈ 1.54 µg/mL)

Second part, led by results:

- MIC (Escherichia coli): inactive
- MIC (Staphylococcus aureus): inactive
- MIC (Candida albicans): 30 µM (≈ 12.6 µg/mL)
SMILES: CC(C)[C@H]1C(=O)N(C)[C@@H](C)C(=O)NCCC[C@H](NC(=O)/C=C/C=C/C=O)C(=O)N1C [SCLEROTIOTIDE F]
- inhibition (HL-60): inactive
- inhibition (A549): inactive

- MIC (Escherichia coli): inactive
- MIC (Staphylococcus aureus): inactive
- MIC (Candida albicans): 6.7 µM (≈ 3.13 µg/mL)
SMILES: CC(C)[C@H]1C(=O)N(C)[C@@H](C)C(=O)NCCC[C@H](NC(=O)/C=C/C=C/[C@@H](O)[C@@H](C)O)C(=O)N1C [SCLEROTIOTIDE I]
- inhibition (HL-60): inactive
- inhibition (A549): inactive
